Measured values published in ChEMBL document CHEMBL2331269, “Design and synthesis of amphiphilic xanthone-based, membrane-targeting antimicrobials with improved membrane selectivity” (J Med Chem, 2013).
Values after ≈ are worked out from the molar mass of the structure shown. Active and inactive are the calls of the source. The calls are words filed in the database; no cut-off is given here.

Experiments:
[1] = system: Klebsiella pneumoniae; experiment: Antibacterial activity against Klebsiella pneumoniae ATCC 10031 after 20 to 22 hrs by CLSI broth macro-dilution method; assay type: functional
[2] = Partition coefficient, log P of the compound by HPLC analysis; assay type: physicochemical; conditions: octanol/water
Summary of the method: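 Partition coefficient measured by HPLC following OECD guidelines for the testing of chemicals.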

[3] = system: Pseudomonas aeruginosa; experiment: Antibacterial activity against Pseudomonas aeruginosa ATCC 27853 after 20 to 22 hrs by CLSI broth macro-dilution method; assay type: functional
[4] = Selectivity ratio of HC50 for rabbit erythrocyte to MIC99 for Staphylococcus aureus ATCC 29213; assay type: functional
[5] = Selectivity ratio of HC50 for rabbit erythrocyte to MIC99 for methicillin-resistant Staphylococcus aureus clinical isolate DM21455; assay type: functional
[6] = Hemolytic activity against rabbit erythrocytes after 60 mins by spectrophotometric analysis; assay type: ADME, cell-based, Oryctolagus cuniculus, Erythrocyte
[7] = system: Staphylococcus aureus; experiment: Antibacterial activity against methicillin-resistant Staphylococcus aureus clinical isolate DM21455 after 20 to 22 hrs by CLSI broth macro-dilution method; assay type: functional
[8] = system: Staphylococcus aureus; experiment: Antibacterial activity against Staphylococcus aureus ATCC 29213 after 20 to 22 hrs by CLSI broth macro-dilution method; assay type: functional
[9] = system: Staphylococcus aureus; experiment: Antibacterial activity against methicillin-resistant Staphylococcus aureus DR42412 obtained from sputum isolate after 20 to 22 hrs by CLSI broth macro-dilution method; assay type: functional
[10] = system: Staphylococcus aureus; experiment: Antibacterial activity against methicillin-resistant Staphylococcus aureus DM21595 obtained from wound isolate after 20 to 22 hrs by CLSI broth macro-dilution method; assay type: functional
[11] = system: Staphylococcus aureus; experiment: Antibacterial activity against methicillin-resistant Staphylococcus aureus DM09808R obtained from eye isolate after 20 to 22 hrs by CLSI broth macro-dilution method; assay type: functional
[12] = system: Staphylococcus aureus; experiment: Antibacterial activity against methicillin-resistant Staphylococcus aureus ATCC […] after 20 to 22 hrs by CLSI broth macro-dilution method; assay type: functional
[13] = Toxicity against New Zealand White rabbit corneal epithelium assessed as effect on wound closure at 50 ug/ml by Slit lamp photography relative to control; assay type: tissue-based, Oryctolagus cuniculus, Cornea; conditions: in vivo
Summary of the method: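 A 5 mm corneal epithelial abrasion was made with a sterile trephine and the epithelium removed with a mini blade. Eyes were treated with saline, vancomycin 50 μg/mL, or agent 50 μg/mL. Wound closure was tracked over time from fluorescein-stained photographs of defect size.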

[14] = system: Staphylococcus aureus; experiment: Antibacterial activity against methicillin-resistant Staphylococcus aureus DM21595 assessed as log reduction in CFU at 0.5 X MIC to 4 X MIC after 24 hrs by surface-spread plate method relative to control; assay type: functional
[15] = system: Staphylococcus aureus; experiment: Antibacterial activity against methicillin-resistant Staphylococcus aureus ATCC 700699 assessed as log reduction in CFU at 0.5 X MIC to 4 X MIC after 24 hrs by surface-spread plate method relative to control; assay type: functional
[16] = system: Staphylococcus aureus; experiment: Antibacterial activity against methicillin-resistant Staphylococcus aureus DM42412 assessed as log reduction in CFU at 0.5 X MIC to 4 X MIC after 24 hrs by surface-spread plate method relative to control; assay type: functional
[17] = system: Staphylococcus aureus; experiment: Antibacterial activity against methicillin-resistant Staphylococcus aureus DM09808R assessed as log reduction in CFU at 0.5 X MIC to 4 X MIC after 24 hrs by surface-spread plate method relative to control; assay type: functional
[18] = system: Staphylococcus aureus; experiment: Antibacterial activity against methicillin-resistant Staphylococcus aureus DM21455 assessed as log reduction in CFU at 0.5 X MIC to 4 X MIC after 24 hrs by surface-spread plate method relative to control; assay type: functional
[19] = Dissociation constant, pKa of the compound; assay type: physicochemical
[20] = system: Staphylococcus aureus; experiment: Antimicrobial activity against in Staphylococcus aureus assessed as disruption of bacterial membrane at 10 uM by fluorescence microscopy; assay type: functional, organism-based
Summary of the method: (§1)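 S. aureus DM4001 treated with 10 μM agent and incubated with the membrane-impermeant nucleic-acid dye SYTOX Green. Permeabilization was read as increased fluorescence intensity and confirmed by fluorescence microscopy counting green-stained cells.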

[21] = system: Staphylococcus aureus; experiment: Antimicrobial activity against Staphylococcus aureus assessed as disruption of bacterial membrane at 10 uM by SYTOX green uptake assay; assay type: functional, organism-based; summary of the method: as §1
[22] = system: Staphylococcus aureus; experiment: Antibacterial activity against methicillin-resistant Staphylococcus aureus DM21595 assessed as log reduction in CFU at 0.5 X MIC to 4 X MIC after 8 hrs by surface-spread plate method relative to control; assay type: functional, organism-based
[23] = system: Staphylococcus aureus; experiment: Antibacterial activity against methicillin-resistant Staphylococcus aureus ATCC 700699 assessed as log reduction in CFU at 0.5 X MIC to 4 X MIC after 8 hrs by surface-spread plate method relative to control relative to control; assay type: functional, organism-based
[24] = system: Staphylococcus aureus; experiment: Antibacterial activity against methicillin-resistant Staphylococcus aureus DM42412 assessed as log reduction in CFU at 0.5 X MIC to 4 X MIC after 8 hrs by surface-spread plate method relative to control; assay type: functional, organism-based
[25] = system: Staphylococcus aureus; experiment: Antibacterial activity against methicillin-resistant Staphylococcus aureus DM21455 assessed as log reduction in CFU at 0.5 X MIC to 4 X MIC after 8 hrs by surface-spread plate method relative to control; assay type: functional, organism-based
[26] = system: Staphylococcus aureus; experiment: Antibacterial activity against methicillin-resistant Staphylococcus aureus DM09808R assessed as log reduction in CFU at 0.5 X MIC to 4 X MIC after 8 hrs by surface-spread plate method relative to control; assay type: functional, organism-based

| SMILES | logP ([2]; read-out: logP) | Selectivity ratio [4] | Selectivity ratio [5] | HC50 at 1 h [6] [µM] | MIC99 [7] [µg/mL] | MIC99 [8] [µg/mL] | pKa [19] | further results |
| --- | --- | --- | --- | --- | --- | --- | --- | --- |
| COc1c(O)cc2oc3cc(O)c(CC=C(C)C)c(O)c3c(=O)c2c1CC=C(C)C [MANGOSTIN] | 6.75 | 5.77 | 5.77 | 9 | 1.56 (≈ 3.8 µM) | 1.56 (≈ 3.8 µM) | – | MIC [1]: > 200 µg/mL; MIC [3]: > 200 µg/mL |
| CN[C@H](CC(C)C)C(=O)N[C@H]1C(=O)N[C@@H](CC(N)=O)C(=O)N[C@H]2C(=O)N[C@H]3C(=O)N[C@H](C(=O)N[C@H](C(=O)O)c4cc(O)cc(O)c4-c4cc3ccc4O)[C@H](O)c3ccc(c(Cl)c3)Oc3cc2cc(c3O[C@@H]2O[C@H](CO)[C@@H](O)[C@H](O)[C@H]2O[C@H]2C[C@](C)(N)[C@H](O)[C@H](C)O2)Oc2ccc(cc2Cl)[C@H]1O [VANCOMYCIN] | – | – | – | – | 0.78 (≈ 0.538 µM) | – | – | MIC [9]: 0.78 µg/mL (≈ 0.538 µM); MIC [10]: 0.39 µg/mL (≈ 0.269 µM); MIC [11]: 0.39 µg/mL (≈ 0.269 µM); MIC [12]: 6.25 µg/mL (≈ 4.31 µM); Activity [13]: Non-toxic; FC [14]: 3; FC [15]: 3; FC [16]: 3; FC [17]: 3; FC [18]: 3 |
| CCN(CC)CCCOc1cc2oc3cc(OCCCN(CC)CC)c(OC)c(CC=C(C)C)c3c(=O)c2c(O)c1CC=C(C)C | 6.27 | 20.9 | 41.7 | 16.3 | 0.39 (≈ 0.612 µM) | 0.78 (≈ 1.22 µM) | 11 | – |
| COc1c(OCCCCN2CCOCC2)cc2oc3cc(OCCCCN4CCOCC4)c(CC=C(C)C)c(O)c3c(=O)c2c1CC=C(C)C | 5.42 | – | – | > 200 | > 200 | > 200 | 8.36 | – |
| COc1c(OCCCCBr)cc2oc3cc(OCCCCBr)c(CC=C(C)C)c(O)c3c(=O)c2c1CC=C(C)C | – | – | – | > 200 | > 200 | > 200 | – | Activity [20]: inactive; Activity [21]: inactive |
| CCN(CC)CCCCCOc1cc2oc3cc(OCCCCCN(CC)CC)c(OC)c(CC=C(C)C)c3c(=O)c2c(O)c1CC=C(C)C | 7.55 | 9 | 18 | 14 | 0.78 (≈ 1.13 µM) | 1.56 (≈ 2.25 µM) | 11 | – |
| COc1c(OCCCCn2cccn2)cc2oc3cc(OCCCCn4cccn4)c(CC=C(C)C)c(O)c3c(=O)c2c1CC=C(C)C | – | – | – | > 200 | > 200 | > 200 | 2.52 | logP [2]: 9.28 |
| COc1c(OCCCCN2CCCCC2)cc2oc3cc(OCCCCN4CCCCC4)c(CC=C(C)C)c(O)c3c(=O)c2c1CC=C(C)C | 6.93 | 24.7 | 12.3 | 19.3 | 1.56 (≈ 2.26 µM) | 0.78 (≈ 1.13 µM) | 11.2 | – |
| COc1c(OCCCCn2cncn2)cc2oc3cc(OCCCCn4cncn4)c(CC=C(C)C)c(O)c3c(=O)c2c1CC=C(C)C | – | – | – | > 200 | > 200 | > 200 | 2.2 | logP [2]: 11.08 |
| CCN(CC)CCCCCCOc1cc2oc3cc(OCCCCCCN(CC)CC)c(OC)c(CC=C(C)C)c3c(=O)c2c(O)c1CC=C(C)C | 8.39 | 17 | 17 | 26.5 | 1.56 (≈ 2.16 µM) | 1.56 (≈ 2.16 µM) | 11 | – |
| CCCCCCCCCC(=O)N[C@@H](Cc1c[nH]c2ccccc12)C(=O)N[C@H](CC(N)=O)C(=O)N[C@@H](CC(=O)O)C(=O)N[C@@H]1C(=O)NCC(=O)N[C@@H](CCCN)C(=O)N[C@@H](CC(=O)O)C(=O)N[C@H](C)C(=O)N[C@@H](CC(=O)O)C(=O)NCC(=O)N[C@H](CO)C(=O)N[C@@H]([C@H](C)CC(=O)O)C(=O)N[C@@H](CC(=O)c2ccccc2N)C(=O)O[C@@H]1C | – | – | – | – | 0.78 (≈ 0.481 µM) | – | – | MIC [9]: 0.195 µg/mL (≈ 0.12 µM); MIC [10]: 0.78 µg/mL (≈ 0.481 µM); MIC [11]: 0.195 µg/mL (≈ 0.12 µM); MIC [12]: 0.78 µg/mL (≈ 0.481 µM); Activity [22]: inactive; Activity [23]: inactive; Activity [24]: inactive; Activity [25]: inactive; Activity [26]: inactive |
| COc1c(OCCCCN2CCCC2)cc2oc3cc(OCCCCN4CCCC4)c(CC=C(C)C)c(O)c3c(=O)c2c1CC=C(C)C | 6.63 | 16 | 16 | 25 | 1.56 (≈ 2.36 µM) | 1.56 (≈ 2.36 µM) | 11.3 | – |
